Results reported in paper PMC6579116 (Macromolecular bioscience, 2019).

Tests used:
[1] = tested on: atherosclerosis in LDLR KO mice fed high fat diet; test: Atherosclerosis treatment study; type: in vivo, mouse; conditions: both sexes; IV twice per week for 8 weeks
How it was run: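 LDLR KO mice on high-fat diet (20% fat, 0.2% cholesterol, 34% sucrose) from 4 weeks of age. After 14 weeks on diet, IV injection under isoflurane (dorsal penile vein, males; retro-orbital, females) twice weekly for 8 weeks. […] Controls: PBS, scrambled PA. Aortic root sections stained with Oil Red O; plaque area/total root area. n=8–10 mice/group; ANOVA with post-hoc t-test.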

[2] = Treatment study serum chemistry; type: in vivo, mouse; conditions: for Creatine: 6 mg/kg
[3] = TEM analysis of nanofiber formation, diameter and length; type: physicochemical; conditions: 1 mM in PBS, 30 measurements from three images; for Length, Average / Length, Median: ImageJ
How it was run: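 Nanofiber diameter and length were measured by hand on TEM images in ImageJ; overlapping fibers ruled out automated tracing.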

[4] = male LDLR KO mice, IV twice per week for 8 weeks

Molecule | reversal of atherosclerosis from baseline levels [1] | liver toxicity: aspartate aminotransferase (AST) in the blood in comparison to PBS, male mice ([2]; mouse, in vivo, iv) | Diameter, Max. [3] | Diameter, Min. [3] | Length, Max. [3] | Length, Min. [3] | Length, Average [3] | Length, Median [3] | liver toxicity: aspartate aminotransferase (AST) in the blood in comparison to PBS, male mice [2, 4] | Creatine ([2]; mouse, in vivo, iv)
O=C(O)Cc1cccc(OCCCN(Cc2cccc(C(F)(F)F)c2Cl)CC(c2ccccc2)c2ccccc2)c1 [LXR, GW3965, reference compound] | approximately 5% | significantly elevated levels | – | – | – | – | – | – | – | –
C16-V2A2E2-C-DWFAKDYFKKAFVEEFAK-NH2 [Scr PA] | – | – | 18.3 nm | 8.8 nm | 1472.9 nm | 30.0 nm | 403.8 nm | 257.6 nm | significantly elevated levels | 0(0–0.1) 0(0–0.1) 0(0–0.1) U/L
C16-V2A2E2-G-DWFKAFYDKVAEKFKEAF-NH2 [ApoA1 PA] | – | – | 14.4 nm | 6.2 nm | 2183.3 nm | 39.4 nm | 626.9 nm | 615.9 nm | Neither ApoA1-LXR PAs nor ApoA1 PAs increased AST levels | 0(0–0.1) 0(0–0.1) 0(0–0.1) U/L
